This is a sample that favours compounds with a hit; in the whole collection about 2.9% have one here.
HSP90 inh = inhibitors of HSP90 luciferase refolding in rabbit reticulocyte lysate. luciferase refolding luminescence, 3 h. 0.91% of 290,000 active. inhibition, % at 5.6 µM;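 active = inhibition above the screen-wide mean plus 3 SD, computed separately per campaign, cut at about 16% in these data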;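 also: inhibitors lower the luminescence because luciferase stays unfolded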
SENP8 block-1 = SENP8 protease inhibition. purified SENP8, Z-RLRGG-aminoluciferin cleavage, luminescence. inhibition, % at 10 µM. 1.2% of 330,000 active. AID 2540; in the data active = inhibition above about 50%
SENP7 block = SENP7 protease inhibition. recombinant SENP7, Z-RLRGG-aminoluciferin luminescence, 40 min. inhibition, % at 5 µM. 1.5% of 330,000 active. AID 434973;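 active = inhibition above about 50% at the single test dose, limit read from the data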
SENP1 FRET inh = blocks the human SENP1 SUMO protease catalytic domain | Q9P0U3 | recombinant SENP1 catalytic domain, CyPet-SUMO1-YPet FRET cleavage | inhibition, % at 10 µM | 0.21% of 360,000 active | AID 624204;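 active = inhibition at least 30% at 10 µM, raw YFP signal under a set limit, fluorescence ratio 0.5 to 1.5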
Target sequence (Q9P0U3 419-644 limits assumed): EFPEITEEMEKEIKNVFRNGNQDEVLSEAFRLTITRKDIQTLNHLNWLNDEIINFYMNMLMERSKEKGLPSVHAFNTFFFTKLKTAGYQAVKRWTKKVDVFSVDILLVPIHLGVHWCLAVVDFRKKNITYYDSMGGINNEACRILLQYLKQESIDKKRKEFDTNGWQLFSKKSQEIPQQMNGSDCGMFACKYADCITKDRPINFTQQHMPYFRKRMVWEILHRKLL
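material = recombinant human SENP1 catalytic domain, His6-tagged | quantity = 20 pM enzyme | reagent = 25 nM SUMO1 FRET substrate | compound dosing = 10 µM single point, 0.5% DMSO | timing = 50 min enzyme reaction, room temperature, light-protected | detection = FRET, CFP and YFP emission | control set = no-enzyme low, enzyme-DMSO high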
SENP6 inh = blocks the human protease SENP6. inhibition, % at 10 µM. 1.8% of 330,000 active. Q9GZR1. Recombinant SENP6 catalytic domain, aminoluciferin luminescence;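 active = inhibition above about 50% at the single tested dose, limit read from the data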
Target sequence (Q9GZR1 628-1112 limits assumed): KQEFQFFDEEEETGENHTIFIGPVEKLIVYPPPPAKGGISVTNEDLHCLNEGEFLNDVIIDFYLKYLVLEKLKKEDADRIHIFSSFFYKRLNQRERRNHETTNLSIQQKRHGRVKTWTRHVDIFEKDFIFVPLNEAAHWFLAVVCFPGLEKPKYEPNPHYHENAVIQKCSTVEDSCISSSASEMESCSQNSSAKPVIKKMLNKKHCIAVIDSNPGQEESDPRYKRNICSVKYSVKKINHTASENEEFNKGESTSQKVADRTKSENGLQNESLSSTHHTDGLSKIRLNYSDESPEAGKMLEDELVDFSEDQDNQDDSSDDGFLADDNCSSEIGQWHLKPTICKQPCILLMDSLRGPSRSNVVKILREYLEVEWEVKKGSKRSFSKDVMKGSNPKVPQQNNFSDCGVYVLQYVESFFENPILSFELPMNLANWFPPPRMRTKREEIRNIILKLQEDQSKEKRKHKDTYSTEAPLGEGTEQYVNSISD
SENP8 block-2 = SENP8 (human) protease inhibition | Q96LD8 | recombinant SENP8, Nedd8 substrate fluorescence | inhibition, % at 20 µM | 0.64% of 360,000 active | AID 602440; in the data active = inhibition mostly above about 40%, no sharp cut-off; inactive = mostly below about 27%
Each line names hits and unclear results; the compound was inactive in the other large screens.

COc1cccc(NC(=O)COC(=O)c2cc(=O)c3ccccc3o2)c1	none (no result: HSP90 inh)
CCN(CC)CC(=O)Nc1cccc2c1C(=O)c1ccccc1C2=O	SENP8 block-2 40
CN(Cc1ccccc1)C(=O)c1ccc(NC(=O)Cc2cccc(NC(=O)C3CCN(C(=O)C4CCCC4)CC3)c2)cc1	none (no result: HSP90 inh)
CN1C(=O)/C(=C/c2ccc(O)c([N+](=O)[O-])c2)N(C)C1=S	SENP8 block-1 87, SENP7 block 83, SENP6 inh 91
O=C1NN=C(c2ccccc2)C1Cc1ccccc1 (stereo not given)	none (no result: HSP90 inh, SENP8 block-1, SENP7 block, SENP6 inh)
O=C1NN(c2cccc(Br)c2)C(=O)/C1=C/c1ccc(-c2cc([N+](=O)[O-])ccc2O)o1	SENP8 block-2 51
CC(C)NC(=O)N(C)C[C@H]1Oc2ccc(NC(=O)Cc3ccccc3)cc2C(=O)N([C@H](C)CO)C[C@@H]1C	none (no result: HSP90 inh)
COc1cc(/C=C2\SC(=S)N(NS(=O)(=O)c3ccc(C)cc3)C2=O)ccc1O	SENP1 FRET inh 91
C[C@H](CO)N1C[C@H](C)[C@@H](CN(C)C(=O)NC2CCCCC2)Oc2ccc(NS(=O)(=O)c3ccc(F)cc3)cc2C1=O	none (no result: HSP90 inh)
Oc1cccc2ccc(/C=C/c3cccs3)nc12	SENP8 block-1 88, SENP7 block 95, SENP6 inh 96
COC(=O)c1cc(CNC(=O)c2ccc(N3CCCC3)c([N+](=O)[O-])c2)ccc1OC	none
CC1CC(C)(C)Nc2ccc(N=O)cc21 (stereo not given)	SENP8 block-2 45 (no result: SENP8 block-1, SENP7 block, SENP6 inh)
O=C(Nc1ccc([N+](=O)[O-])cc1)N1CCN(C(=O)C2CCCO2)CC1 (stereo not given)	none
CC(=O)Nc1ccc2c(c1)Cc1cc(N3C(=O)C=CC3=O)ccc1-2	none (no result: HSP90 inh, SENP8 block-1, SENP7 block, SENP6 inh)
Cc1ccccc1S(=O)(=O)Oc1ccc2ccc(O)cc2c1	none
CCOC(=O)c1c(OCC)[nH]c2ccc(O)cc12	none
COc1ccc(OC)c(NC(=O)CCN2C(=O)c3cccc([N+](=O)[O-])c3C2=O)c1	none
O=c1cc(-c2ccc(O)cc2)oc2c(O)c(O)c(O)c(O)c12	SENP8 block-2 71
CCOc1ccc(OCc2ccc(C(=O)NN)o2)cc1	HSP90 inh 16
O=c1cc(-c2ccc(O)c(O)c2)oc2cc(O)c(C3OC(CO)C(O)C(O)C3O)c(O)c12 (stereo not given)	none
O=C(CCN1CCN(c2ccccc2)CC1)N/N=C/c1ccc(O)c(O)c1O	SENP8 block-2 62 (no result: SENP8 block-1, SENP7 block, SENP6 inh)
O=C(Nc1ccccc1N1CCCC1)c1cc2ccccc2o1	SENP6 inh 63
Cc1ccc(NC(=O)c2sc(N)nc2C)cc1	none
COc1ccc(CNC(=O)COC(=O)c2cccn2C)cc1	none (no result: HSP90 inh)
CC1(C)Nc2ccc(O)cc2-c2c1ssc2=S	SENP8 block-2 67
CCN(CC)S(=O)(=O)c1cccc(C(=O)OC2CC(C)OC2=O)c1 (stereo not given)	HSP90 inh 16
CCOC(=O)CSc1nc2ccc(C)cc2cc1C#N	none
C=CCn1c2ccccc2c(=O)c2cc(C#Cc3ccsc3)ccc21	none (no result: SENP8 block-1, SENP7 block, SENP1 FRET inh, SENP6 inh, SENP8 block-2)
Cc1ccc2c(c1)[C@@H]1[C@H](CO2)[C@H](c2ccccc2)[C@]2(C)C(=O)N[C@H](C)C(=O)N12	none (no result: HSP90 inh)
COc1cc(/C=C2\N=C3CCCCCN3C2=O)ccc1O	SENP1 FRET inh 37
NC(=O)Cn1nc([N+](=O)[O-])nc1Oc1ccccc1F	none
COc1ccc(N=NC2=C(O)CC(C)(C)CC2=O)c(OC)c1	SENP1 FRET inh 69
Cc1ccc(C2=NS(=O)(=O)N(C)C(C(=O)NC3CCCCC3)=C2)cc1	none
CCN(CC(=O)Nc1c(F)cccc1F)C(=O)c1ccc(C)c(S(=O)(=O)N2CCCCC2)c1	none (no result: HSP90 inh)
CCC(C)c1ccc(NC(=O)N2CCN(C(=O)C3CCCO3)CC2)cc1 (stereo not given)	none
CCCNC(=O)C1CCN(S(=O)(=O)c2ccc3[nH]c(=O)ccc3c2)CC1	HSP90 inh 35
CCC(CCNC(=O)c1ccccc1)(CCNC(=O)c1ccccc1)[N+](=O)[O-]	none (no result: HSP90 inh, SENP8 block-1, SENP7 block, SENP6 inh)
CCOc1ccc(OCc2ccc(C(=O)NCC3CCCO3)o2)cc1 (stereo not given)	HSP90 inh 16
CCOc1ccc(NC(=O)CN(C)C(=O)/C=C/c2ccco2)cc1OCC	none (no result: HSP90 inh)
O=c1c2ccccc2c(C=Nc2cccc(S(=O)(=O)NC3=NCCCCC3)c2)c(O)n1Cc1ccccc1	SENP6 inh 53
Cc1ccc2nc(NC(=O)Cc3cccs3)sc2c1	SENP7 block 54, SENP6 inh 63
CCC1(c2ccc(F)cc2)NC(=O)N(CC(=O)N(C)C2CCS(=O)(=O)C2)C1=O (stereo not given)	none (no result: HSP90 inh)
COc1ccc2nc(NC(=O)Cc3cccs3)sc2c1	none
CCOc1cc(N2CCOCC2)c(OCC)cc1NC(=O)c1cnccn1	SENP8 block-2 32 (no result: HSP90 inh)
CCS(=O)(=O)c1ccc2oc(Nc3ccccc3Br)nc2c1	SENP8 block-1 87, SENP7 block 95, SENP6 inh 92
O=C(O)c1cc(-c2ccc(Cl)cc2)n(-c2cccc(Cl)c2)n1	none
CC(=O)N1c2ccccc2N=C(c2ccc(C(F)(F)F)cc2)C1C(=O)NC1CCCC1 (stereo not given)	none (no result: HSP90 inh, SENP8 block-1, SENP7 block, SENP6 inh)
COc1ccc(CCNCc2ccccc2N2CCCC2)cc1	none
CC1=Nc2cccc3cccc(c23)N1	SENP8 block-2 47
CC1Cc2cc(S(=O)(=O)N3CCC(C(=O)NCc4ccco4)CC3)ccc2N1C(=O)C1CCC1 (stereo not given)	none
Oc1ccccc1N=Nc1nc(-c2ccccc2)c(-c2ccccc2)[nH]1	SENP1 FRET inh 48, SENP8 block-2 51
O=C(O)c1ccc(CSC2CCCCC2)cc1	SENP8 block-1 51, SENP6 inh 58
Cc1ccc(C2CN=NC23CCc2ccccc2C3=O)cc1 (stereo not given)	HSP90 inh 17
Oc1ccc(Cl)cc1N=Cc1sc2ccccc2c1Cl	HSP90 inh 64 (no result: SENP8 block-1, SENP7 block, SENP6 inh)
O=C(CCCOc1ccccc1)N1CCN(S(=O)(=O)c2ccccc2)CC1	none (no result: HSP90 inh)
COc1ccccc1/C=C1\Cc2ccccc2C1=O	none (no result: SENP8 block-1, SENP7 block, SENP6 inh)
CCOc1ccc(NC(=O)c2cc3ccccc3cc2O)cc1	SENP7 block 68
CCOc1ccc(NC(=O)Nc2ccccc2SC)cc1	SENP8 block-1 95, SENP7 block 99, SENP6 inh 98
CO/N=C/C(=N\Nc1ccc(OC)cc1)C(=O)c1ccc(OC)cc1	SENP8 block-2 51
CCOC(=O)[C@H]1[C@H]2COc3ccccc3[C@@H]2N2C(=O)CN(Cc3ccc(C)cc3)C(=O)[C@@]12C	SENP1 FRET inh 34 (no result: HSP90 inh)
COc1cc(/C=C2\SC(=S)N(NS(=O)(=O)c3ccccc3)C2=O)ccc1O	SENP1 FRET inh 75, SENP8 block-2 48
CC(=O)Nc1c2c(nn1-c1ccccc1C)CS(=O)(=O)C2	none
COc1cccc(C(=O)COc2ccc(NC(=O)c3cccs3)cc2)c1	none
N=C1/C(=C\c2ccc(-c3cccc(C(=O)O)c3)o2)C(=O)N=C2SC=C(c3ccccc3)N12	SENP6 inh 79
Cc1nn(C)cc1S(=O)(=O)Nc1cccc(Cl)c1	none
CC(=O)N1C(=O)/C(=C2\SC(=S)N(c3c(C)n(C)n(-c4ccccc4)c3=O)C2=O)c2ccccc21	SENP8 block-2 81 (no result: SENP8 block-1, SENP7 block, SENP6 inh)

Compound activity from PubChem.
